In ChEMBL document CHEMBL5653631, “A Potent and Selective ULK1 Inhibitor Suppresses Autophagy and Sensitizes Cancer Cells to Nutrient Stress” (iScience, 2018):
Values belong to the compound of their own block, whether it stands above or below them.

Legend:
[1] = molecular target: T1, Activin receptor type-1 (Homo sapiens) (UniProt Q04771); assay: Inhibition of human recombinant ALK2 at 500 nM in presence of ATP by radiometric assay relative to control
T1 sequence (whole entry): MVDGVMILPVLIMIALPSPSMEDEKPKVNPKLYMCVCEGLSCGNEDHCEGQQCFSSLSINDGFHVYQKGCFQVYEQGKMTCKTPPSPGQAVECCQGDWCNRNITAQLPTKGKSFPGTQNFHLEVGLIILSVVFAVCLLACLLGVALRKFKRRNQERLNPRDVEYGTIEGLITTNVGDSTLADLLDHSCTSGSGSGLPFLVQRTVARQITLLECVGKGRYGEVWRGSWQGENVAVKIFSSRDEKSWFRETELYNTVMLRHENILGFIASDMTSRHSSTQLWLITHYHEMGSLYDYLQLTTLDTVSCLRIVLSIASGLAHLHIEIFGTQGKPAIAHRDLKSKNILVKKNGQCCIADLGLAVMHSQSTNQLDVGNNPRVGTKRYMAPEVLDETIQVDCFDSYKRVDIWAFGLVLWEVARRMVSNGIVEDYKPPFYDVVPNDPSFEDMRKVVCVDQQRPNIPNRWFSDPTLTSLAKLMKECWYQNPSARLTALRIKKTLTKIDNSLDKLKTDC
In short: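 Panel of 327 recombinant human kinases, each assayed in vitro by radiometric activity assay in duplicate at a single inhibitor concentration per compound, chosen with reference to its ULK1 inhibition. Activity remaining was expressed as percent of vehicle control, and percent inhibition was calculated as 100 minus percent activity remaining.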

[2] = molecular target: Tyrosine-protein kinase HCK (Homo sapiens) (UniProt P08631); assay: Inhibition of human recombinant HCK at 40 nM related to control ULK1
[3] = molecular target: Bone morphogenetic protein receptor type-1B (Homo sapiens) (UniProt O00238); assay: Inhibition of human recombinant BMPR1B at 40 nM related to control ULK1
In short: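 Radiometric activity assays in a panel of 327 human recombinant kinases, each run in duplicate at one inhibitor concentration. Activity remaining is expressed as percent of vehicle control, and percent inhibition is calculated as 100% minus percent activity remaining.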

[4] = molecular target: T2, Dual specificity mitogen-activated protein kinase kinase 6 (Homo sapiens) (UniProt P52564); assay: Inhibition of human recombinant MAP2K6 at 40 nM in presence of ATP by radiometric assay relative to control
T2 sequence (whole entry): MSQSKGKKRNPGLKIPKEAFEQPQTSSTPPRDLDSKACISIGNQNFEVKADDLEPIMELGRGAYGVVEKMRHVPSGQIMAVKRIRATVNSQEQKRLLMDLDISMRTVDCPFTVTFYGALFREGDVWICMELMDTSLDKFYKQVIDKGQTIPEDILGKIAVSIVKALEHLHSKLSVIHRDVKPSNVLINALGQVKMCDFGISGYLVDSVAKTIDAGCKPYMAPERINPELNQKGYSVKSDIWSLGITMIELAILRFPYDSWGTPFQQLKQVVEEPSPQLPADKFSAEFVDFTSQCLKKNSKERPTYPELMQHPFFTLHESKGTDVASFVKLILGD

[5] = molecular target: T3, Mitogen-activated protein kinase kinase kinase 7 (Homo sapiens) (UniProt O43318); assay: Inhibition of human recombinant TAK1 at 40 nM in presence of ATP by radiometric assay relative to control
T3 sequence (whole entry): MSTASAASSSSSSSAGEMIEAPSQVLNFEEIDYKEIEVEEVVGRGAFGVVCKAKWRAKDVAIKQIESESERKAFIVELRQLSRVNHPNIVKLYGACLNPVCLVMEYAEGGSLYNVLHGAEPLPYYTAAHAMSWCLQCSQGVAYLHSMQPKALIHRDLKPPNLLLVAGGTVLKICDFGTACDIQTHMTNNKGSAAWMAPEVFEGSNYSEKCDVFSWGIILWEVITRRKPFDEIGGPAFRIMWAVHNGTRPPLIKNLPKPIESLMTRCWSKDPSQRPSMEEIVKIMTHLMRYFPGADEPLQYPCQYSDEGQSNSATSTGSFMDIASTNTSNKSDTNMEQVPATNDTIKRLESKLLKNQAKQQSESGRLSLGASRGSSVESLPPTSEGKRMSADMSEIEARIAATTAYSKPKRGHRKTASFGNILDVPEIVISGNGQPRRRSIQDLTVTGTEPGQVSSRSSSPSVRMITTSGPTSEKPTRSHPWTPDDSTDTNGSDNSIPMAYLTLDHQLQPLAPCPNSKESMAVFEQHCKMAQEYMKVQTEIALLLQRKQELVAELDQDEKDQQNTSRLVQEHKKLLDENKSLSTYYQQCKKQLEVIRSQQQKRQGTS

[6] = molecular target: T4, Myotonin-protein kinase (Homo sapiens) (UniProt Q09013); assay: Inhibition of human recombinant DMPK1 at 15 nM in presence of ATP by radiometric assay relative to control
T4 sequence (whole entry): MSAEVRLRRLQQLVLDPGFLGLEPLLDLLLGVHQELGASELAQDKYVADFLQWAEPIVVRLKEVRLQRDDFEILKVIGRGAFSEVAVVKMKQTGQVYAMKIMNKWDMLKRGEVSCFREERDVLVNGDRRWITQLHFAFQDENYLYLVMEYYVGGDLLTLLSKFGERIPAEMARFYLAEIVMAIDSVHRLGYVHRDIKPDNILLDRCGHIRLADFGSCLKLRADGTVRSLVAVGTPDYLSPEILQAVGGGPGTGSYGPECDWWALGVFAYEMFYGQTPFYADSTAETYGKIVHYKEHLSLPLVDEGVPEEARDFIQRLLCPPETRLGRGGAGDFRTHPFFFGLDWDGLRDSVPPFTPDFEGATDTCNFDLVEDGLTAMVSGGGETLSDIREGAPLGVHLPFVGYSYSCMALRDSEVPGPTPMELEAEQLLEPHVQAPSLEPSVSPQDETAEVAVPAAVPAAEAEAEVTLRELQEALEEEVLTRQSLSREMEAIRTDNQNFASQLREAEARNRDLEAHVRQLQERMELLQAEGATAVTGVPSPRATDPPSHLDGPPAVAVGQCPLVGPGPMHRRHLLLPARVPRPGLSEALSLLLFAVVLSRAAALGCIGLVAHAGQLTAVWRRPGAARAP

Chain of Bone morphogenetic protein receptor type-1B (Homo sapiens) (O00238 whole entry): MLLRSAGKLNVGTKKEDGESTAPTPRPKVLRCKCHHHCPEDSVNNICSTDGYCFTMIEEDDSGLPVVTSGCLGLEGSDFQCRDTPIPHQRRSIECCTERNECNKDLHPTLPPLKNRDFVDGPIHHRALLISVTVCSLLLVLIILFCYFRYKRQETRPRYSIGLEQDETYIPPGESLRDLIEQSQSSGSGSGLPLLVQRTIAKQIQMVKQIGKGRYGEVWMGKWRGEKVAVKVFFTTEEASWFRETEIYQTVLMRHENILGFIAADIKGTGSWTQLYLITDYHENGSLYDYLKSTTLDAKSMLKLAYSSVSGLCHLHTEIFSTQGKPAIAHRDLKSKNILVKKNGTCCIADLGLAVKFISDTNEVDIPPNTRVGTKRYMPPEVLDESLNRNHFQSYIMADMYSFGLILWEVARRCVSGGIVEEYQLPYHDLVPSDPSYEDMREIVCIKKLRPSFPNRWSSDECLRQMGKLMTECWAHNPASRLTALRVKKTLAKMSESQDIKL
Chain of Tyrosine-protein kinase HCK (Homo sapiens) (P08631 2-526 limits assumed): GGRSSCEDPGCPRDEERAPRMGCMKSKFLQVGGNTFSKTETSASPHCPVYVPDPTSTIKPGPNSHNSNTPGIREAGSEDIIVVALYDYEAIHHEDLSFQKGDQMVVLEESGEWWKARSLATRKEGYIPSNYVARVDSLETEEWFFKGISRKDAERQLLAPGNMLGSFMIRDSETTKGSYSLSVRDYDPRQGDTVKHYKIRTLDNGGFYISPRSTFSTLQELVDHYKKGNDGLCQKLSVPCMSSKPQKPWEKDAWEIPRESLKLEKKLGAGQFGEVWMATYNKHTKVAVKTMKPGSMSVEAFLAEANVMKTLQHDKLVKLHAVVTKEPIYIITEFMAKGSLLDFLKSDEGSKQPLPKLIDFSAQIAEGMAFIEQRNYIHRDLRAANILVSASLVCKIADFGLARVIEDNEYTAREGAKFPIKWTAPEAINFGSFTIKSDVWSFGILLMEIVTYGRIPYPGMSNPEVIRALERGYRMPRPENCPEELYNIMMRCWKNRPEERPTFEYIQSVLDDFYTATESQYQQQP

inhibition [1]: 46%
Structure (SMILES): CNC(=O)c1ccccc1Oc1nc(Nc2cc(OC)c(OC)c(OC)c2)ncc1Br

fold change (FC) [2]: 0 | fold change (FC) [3]: 0 | inhibition [4]: 0% | inhibition [5]: 0%
Structure (SMILES): O=C(N[C@@H](C1CC1)C(F)(F)F)c1cc(-c2cnn3cc(-c4ccc(F)cc4)cnc23)cs1

inhibition [6]: 0%
Structure (SMILES): CC(C)[C@H](NC(=O)c1cc(-c2cnn3cc(-c4ccc(OCCN5CCCCC5)cc4)cnc23)cs1)C(F)(F)F
